This is an account of results in ChEMBL document CHEMBL1125528, “Synthesis and pharmacological evaluation of enantiomerically pure 4-deoxy-4-fluoromuscarines” (J Med Chem, 1992).

A word on the ED50: it is the midpoint of the dose-response relation. A high value points to weaker potency.

For test [1], the target named is Muscarinic acetylcholine receptor M3 (Cavia porcellus) (UniProt Q8VH26). Kind of test: In vitro potency at muscarinic M3 receptors of guinea pig ileum. The class given is functional, tissue-based.
For test [2], the target named is T1, Muscarinic acetylcholine receptor M2 (Homo sapiens) (UniProt P08172).
T1 sequence (whole entry): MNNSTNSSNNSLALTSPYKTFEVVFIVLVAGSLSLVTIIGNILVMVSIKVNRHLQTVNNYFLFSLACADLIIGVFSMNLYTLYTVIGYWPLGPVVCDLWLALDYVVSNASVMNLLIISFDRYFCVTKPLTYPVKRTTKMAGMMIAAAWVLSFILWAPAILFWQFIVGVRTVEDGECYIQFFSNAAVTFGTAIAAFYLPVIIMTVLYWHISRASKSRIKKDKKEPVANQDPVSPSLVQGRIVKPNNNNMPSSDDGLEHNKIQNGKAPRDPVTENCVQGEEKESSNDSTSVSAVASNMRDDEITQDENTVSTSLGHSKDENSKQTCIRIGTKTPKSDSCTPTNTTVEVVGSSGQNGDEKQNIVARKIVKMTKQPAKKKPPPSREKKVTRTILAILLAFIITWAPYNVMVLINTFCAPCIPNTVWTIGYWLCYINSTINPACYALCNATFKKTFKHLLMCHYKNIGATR
The test can be described thus: In vitro potency at muscarinic M2 receptors of guinea pig heart relative to muscarine. In kind it is functional. The following applies: Cavia porcellus; target entry is the homologue from another species.

For test [3], the target named is Muscarinic acetylcholine receptor M3 (Cavia porcellus) (UniProt Q8VH26). Kind of test: In vitro potency at muscarinic M3 receptors of guinea pig bladder relative to muscarine.. The class given is functional.
Test [4] shares this target. The test can be described thus: In vitro potency at muscarinic M3 receptors of guinea pig bladder. In kind it is functional. Summed up: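 Guinea pig bladder longitudinal strip (2 mm wide, urethra to apex) in ileum PSS at 37 °C with isometric recording; 30 min equilibration, then the ileum protocol.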
Test [5] deals with T1, Muscarinic acetylcholine receptor M2 (Homo sapiens). The test can be described thus: In vitro potency at muscarinic M2 receptors of guinea pig heart(atria force). The class given is functional. The following applies: Cavia porcellus; target entry is the homologue from another species.
Test [6] deals with Muscarinic acetylcholine receptor M3 (Cavia porcellus) (UniProt Q8VH26). The following applies: Ileum.
Test [7] has the same target. The test can be described thus: % muscarinic acetylcholine receptor M3 occupied at ED50 on guinea pig ileum. In kind it is tissue-based.
For test [8] the target is unchanged. The following applies: Ileum. The source holds these as a separate data set.
Test [9] shares this target. The following applies: Ileum. The source holds these as a separate data set.
For test [10] the target is unchanged. The test can be described thus: % muscarinic acetylcholine receptor M3 occupied at ED50 on guinea pig bladder.
Test [11] deals with T1, Muscarinic acetylcholine receptor M2 (Homo sapiens). The test can be described thus: Affinity for muscarinic receptors in guinea pig heart(atria rate) relative to muscarine. The following applies: Cavia porcellus; target entry is the homologue from another species.
Test [12] has the same target. Kind of test: Efficacy for muscarinic receptors in guinea pig heart(atria force relative to muscarine. The following applies: Cavia porcellus; target entry is the homologue from another species. In kind it is functional.
For test [13] the target is unchanged. Kind of test: Affinity for muscarinic receptors in guinea pig heart(atria force) relative to muscarine. The following applies: Cavia porcellus; target entry is the homologue from another species.
For test [14] the target is unchanged. The test can be described thus: % receptor occupied at ED50 on guinea pig heart(atria rate). The following applies: Cavia porcellus; target entry is the homologue from another species.
Test [15] deals with Muscarinic acetylcholine receptor M3 (Cavia porcellus) (UniProt Q8VH26). The test can be described thus: % receptor occupied at ED50 on guinea pig ileum. The class given is tissue-based.
Test [16] deals with T1, Muscarinic acetylcholine receptor M2 (Homo sapiens). The test can be described thus: Dissociation constant at guinea pig heart(atria rate). The following applies: Cavia porcellus; target entry is the homologue from another species. In kind it is functional.
For test [17], the target named is Muscarinic acetylcholine receptor M3 (Cavia porcellus) (UniProt Q8VH26). Kind of test: Efficacy for muscarinic receptors in guinea pig bladder relative to muscarine. The class given is functional.
Test [18] deals with T1, Muscarinic acetylcholine receptor M2 (Homo sapiens). Kind of test: Potency at cardiac M2 receptors mediating bradycardia to decrease the heart rate in pithed rat. In kind it is functional, tissue-based. Summed up: (§1)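 Pithed rats, artificially respired at 60 cycles/min, 1 mL/100 g, with heparin 150 IU/kg iv, at about 37 °C. Heart rate came from the carotid pressure pulse after at least 30 min stabilisation. Agonists in 0.9% saline were given iv at 0.1 mL/100 g, one curve per preparation. ED50 was read graphically. Antagonists (pirenzepine 50 µg/kg, methoctramine 300 µg/kg iv) were given 20 min beforehand.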

Test [19] concerns the target Muscarinic acetylcholine receptor M3 (Cavia porcellus) (UniProt Q8VH26). Kind of test: Dissociation constant at muscarinic M3 receptors of guinea pig ileum. In kind it is tissue-based.
Test [20] shares this target. The test can be described thus: Affinity for muscarinic receptors in guinea pig ileum relative to muscarine. The class given is tissue-based.
The target is the same in test [21]. Kind of test: Dissociation constant at muscarinic M3 receptors of guinea pig bladder.
In test [22] the target is T1, Muscarinic acetylcholine receptor M2 (Homo sapiens). Kind of test: In vitro potency at muscarinic M2 receptors of guinea pig heart(atria rate). In kind it is functional. The following applies: Cavia porcellus; target entry is the homologue from another species.
The target is the same in test [23]. The test can be described thus: Efficacy for muscarinic receptors in guinea pig heart(atria rate) relative to muscarine. The class given is functional. The following applies: Cavia porcellus; target entry is the homologue from another species.
Test [24] addresses Muscarinic acetylcholine receptor M3 (Cavia porcellus) (UniProt Q8VH26). The test can be described thus: % receptor occupied at ED50 on guinea pig bladder.
Test [25] addresses T2, Muscarinic acetylcholine receptor M1 (Homo sapiens) (UniProt P11229).
T2 sequence (whole entry): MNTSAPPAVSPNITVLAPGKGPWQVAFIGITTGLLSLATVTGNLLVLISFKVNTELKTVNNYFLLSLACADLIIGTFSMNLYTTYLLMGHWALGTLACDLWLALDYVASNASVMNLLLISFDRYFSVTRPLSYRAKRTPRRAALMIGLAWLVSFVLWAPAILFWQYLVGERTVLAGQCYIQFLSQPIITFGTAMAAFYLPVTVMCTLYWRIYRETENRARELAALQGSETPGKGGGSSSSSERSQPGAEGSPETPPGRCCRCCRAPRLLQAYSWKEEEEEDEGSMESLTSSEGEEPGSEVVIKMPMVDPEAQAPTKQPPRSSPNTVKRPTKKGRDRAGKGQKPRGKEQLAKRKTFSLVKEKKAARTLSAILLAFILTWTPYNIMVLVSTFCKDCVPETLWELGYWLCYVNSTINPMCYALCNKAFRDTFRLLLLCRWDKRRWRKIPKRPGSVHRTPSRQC
The test can be described thus: Potency at ganglionic M1 receptors mediating tachycardia to increase the heart rate in pithed rat. The class given is functional, tissue-based. Summed up:
as §1

In test [26] the target is T1, Muscarinic acetylcholine receptor M2 (Homo sapiens). The test can be described thus: % receptor occupied at ED50 on guinea pig heart(atria force). The following applies: Cavia porcellus; target entry is the homologue from another species.
The target is the same in test [27]. Kind of test: Dissociation constant at guinea pig heart(atria force). In kind it is functional. The following applies: Cavia porcellus; target entry is the homologue from another species.
Test [28] deals with Muscarinic acetylcholine receptor M3 (Cavia porcellus) (UniProt Q8VH26). The test can be described thus: Efficacy for muscarinic receptors in guinea pig ileum relative to muscarine. The class given is functional, tissue-based.
For test [29] the target is unchanged. Kind of test: Affinity for muscarinic receptors in guinea pig bladder relative to muscarine.
Test [30] shares this target. Kind of test: In vitro potency at muscarinic M3 receptors of guinea pig ileum relative to muscarine.. The class given is functional, tissue-based.

Chain of Muscarinic acetylcholine receptor M3 (Cavia porcellus) (Q8VH26 1-587): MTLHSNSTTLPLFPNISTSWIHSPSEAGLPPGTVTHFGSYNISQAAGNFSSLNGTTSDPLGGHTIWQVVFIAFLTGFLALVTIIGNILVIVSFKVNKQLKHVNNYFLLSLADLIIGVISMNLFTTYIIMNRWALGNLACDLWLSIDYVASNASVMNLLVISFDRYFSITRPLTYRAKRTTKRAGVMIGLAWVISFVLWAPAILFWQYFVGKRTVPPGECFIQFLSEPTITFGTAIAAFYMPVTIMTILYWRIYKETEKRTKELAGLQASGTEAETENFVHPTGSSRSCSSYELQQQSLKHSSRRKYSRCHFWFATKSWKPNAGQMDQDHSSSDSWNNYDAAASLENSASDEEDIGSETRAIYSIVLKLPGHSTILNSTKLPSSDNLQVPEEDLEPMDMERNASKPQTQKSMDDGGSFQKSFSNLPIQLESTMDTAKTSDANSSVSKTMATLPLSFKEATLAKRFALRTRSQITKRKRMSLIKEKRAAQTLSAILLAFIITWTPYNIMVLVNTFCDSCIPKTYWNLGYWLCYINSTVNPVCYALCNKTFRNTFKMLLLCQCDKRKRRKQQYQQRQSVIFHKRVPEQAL

Turning to `C[C@@H]1O[C@@H](C[N+](C)(C)C)C[C@H]1F`, the -Log ED50 was 5.93 in test [1], 4.45 in test [4] and 5.59 in test [5]. Also, the Intrinsic activity in [2] stood at 0.97; in test [3], 0.74.

As for `C[C@@H]1O[C@H](C[N+](C)(C)C)C[C@H]1O` (racemic), the PD2 came out at 5.69 in test [6] and 7.1 in [8]. Further, the Receptor occupied was 6.62% in test [7] and 7.85% in [10]. Besides, the -Log KD in [9] is 5.95.

In the case of `C[C@@H]1O[C@@H](C[N+](C)(C)C)C[C@@H]1F`, the -Log ED50 in test [1] turned out to be 4.64; in test [4], 3.92; in test [5] it was 4.07. The Intrinsic activity in test [2] amounted to 0.72; in test [3], 0.52.

As for `C[C@@H]1O[C@H](C[N+](C)(C)C)C[C@@H]1F`, the -Log ED50 in test [1] turned out to be 5.02; in test [4], 3.74; in [5], 4.43. The Intrinsic activity in test [2] and in [3] was 0.76 in each case.

For `C[C@@H]1O[C@H](C[N+](C)(C)C)C[C@H]1F`, the Relative affinity was determined as 14.5 in test [11], 0.93 in [13], 0.59 in [20] and 0.59 in test [29]. The Relative efficacy came out at 1.17 in test [12], 1.54 in [17], 0.21 in [23] and 2.96 in test [28]. The Receptor occupied in [14] stood at 7.36%; in test [15], 2.24%; in test [24], 5.11%; in test [26], 0.86%. The PD2 amounted to 7.36 in [1], 5.66 in test [4] and 6.73 in test [5]. Further, the -Log KD was determined as 5.77 in test [16], 5.72 in [19], 4.39 in [21] and 4.67 in [27]. Also, the Intrinsic activity in [2] worked out at 0.98; in test [3], 0.88; in test [30] it was 0.95. Besides, the figures for the ED50 in test [18] and in test [25] were 0.0235 mg/kg and 0.0045 mg/kg, respectively. This compound yielded a -Log ED50 in [22] of 6.87.
